# Source: ChEMBL document CHEMBL1153742, “Cytotoxic constituents of the lichen Diploicia canescens” (J Nat Prod, 2009)
# Tests used:
# Format in all cases: functional, cell-based
# B16 [1] = assay: Cytotoxicity against mouse B16 cells after 72 hrs by MTT assay; settings: B16, 72 h
# How it was run: (§1)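 B16 melanoma cells were seeded at 15 000 cells/mL in RPMI 1640 with 5% FCS, and after 5 h the medium was switched to RPMI with 1% FCS. Serial dilutions from 0.25 to 100 µM were added on days 1, 2 and 3. Cells were incubated at 37 °C in 10% CO2 for 72 h, and viability was read by MTT on day 4. Each concentration ran in triplicate wells, and each experiment was repeated at least three times.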
# HaCaT = assay: Cytotoxicity against human HaCaT cells after 72 hrs by MTT assay
# How it was run: as §1, with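 “HaCaT keratinocytes” for “B16 melanoma cells”, “25” for “15”, “DMEM” for “RPMI 1640”, “10%” for “5%”, “reduced-serum DMEM.” for “RPMI with 1% FCS.”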
# B16 [2] = assay: Cytotoxicity against mouse B16 cells after 48 hrs by MTT assay; settings: B16, 48 h
# How it was run: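 Mouse B16 melanoma cells were seeded at 30 000 cells/mL in RPMI 1640 with 10% FCS on day 0. Compound dilutions were added on day 1. Cells were incubated at 37 °C under 10% CO2, and growth and viability were read by MTT after 48 h. IC50 was derived from at least three independent experiments, with three wells per concentration.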
Compound,IC50 (B16 [1]) [nM],IC50 (HaCaT) [nM],IC50 (B16 [2]) [nM]
COC(=O)c1c(Oc2c(C)c(Cl)c(OC)c(Cl)c2O)cc(OC)c(Cl)c1C [BUELLIN],250,> 10000,
COC(=O)[C@@]12Oc3ccc(-c4ccc5c(c4O)C(=O)C4=C(O)C[C@H](C)[C@H](O)[C@]4(C(=O)OC)O5)c(O)c3C(=O)C1=C(O)C[C@H](C)[C@@H]2O [SECALONIC ACID B],,> 10000,2800
COc1cc2c(c(C)c1Cl)Oc1cc(OC)c(Cl)c(C)c1C(=O)O2 [SCENSIDIN],400,6100,
COc1cc([C@@H]2c3cc4c(cc3[C@@H](O[C@@H]3O[C@@H]5CO[C@@H](C)O[C@H]5[C@H](O)[C@H]3O)[C@H]3COC(=O)[C@H]23)OCO4)cc(OC)c1O [ETOPOSIDE],280,550,
COc1c(Cl)c(C)c2c(c1Cl)OC(=O)c1c(cc(O)c(Cl)c1C)O2 [DECHLORODEPLOICIN],1700,4300,
COc1c(Cl)c(C)c2c(c1Cl)OC(=O)c1c(C)c(Cl)c(O)c(Cl)c1O2 [DIPLOICIN],4000,> 10000,
COC(=O)[C@@]12Oc3ccc(-c4ccc5c(c4O)C(O)C4=C(O)C[C@H](C)[C@@H](O)[C@]4(C(=O)OC)O5)c(O)c3C(=O)C1=C(O)C[C@H](C)[C@H]2O (some centres undefined) [SECALONIC ACID D],,3700,280
